Data set [1] can be described thus: Cytotoxicity against human KB-VIN cells assessed as reduction in cell viability at 10 uM incubated for 48 hrs by MTT assay. Type of data set: cell-based. The procedure, abridged:
(§1)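 Cells plated at 3~5 × 10^3 per well and allowed 24 h before exposure to compound or DMSO (negative control) for 48 h. A2780/T and KB-VIN were grown in DMEM/F12 with 10% FBS, and HUVEC, HOSEC and T29 in RPMI-1640 with 10% FBS, all at 37 °C under 5% CO₂. MTT was added for 4 h, formazan dissolved in DMSO and absorbance read at 490 nm. Inhibition was calculated relative to DMSO and blank.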

Data set [2] in a line: Cytotoxicity against human HOSEC cells assessed as reduction in cell viability at 10 uM incubated for 48 hrs by MTT assay. Type of data set: cell-based. Particulars: hose. The procedure, abridged:
as §1

Data set [3] is described as follows: Cytotoxicity against human T29 cells assessed as reduction in cell viability at 10 uM incubated for 48 hrs by MTT assay. Particulars: t29, 48 h. In kind it is cell-based. A digest of the protocol: as §1
Background: Tetrazolium dyes change colour on reduction, which living cells bring about.

Data set [4] has as its system HUVEC. The data set can be described thus: Cytotoxicity against human HUVEC cells assessed as reduction in cell viability at 10 uM incubated for 48 hrs by MTT assay. In kind it is cell-based. A digest of the protocol: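 Cells plated at 3~5 × 10^3 per well and allowed 24 h before exposure to compound or DMSO (negative control) for 48 h. MTT was added for 4 h, formazan dissolved in DMSO and absorbance read at 490 nm. Inhibition was calculated relative to DMSO and blank.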

The nature of data set [5]: Reversal of multidrug resistance activity in P-gp overexpressing human A2780T cells assessed as potentiation of PTX-induced cytotoxicity by measuring reversal ratio at 10 uM incubated for 48 hrs in presence of paclitaxel by MTT assay. In kind it is functional, A2780/Taxol. The procedure, abridged:
(§2)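 Resistant cells were plated at 3~5 × 10^3 per well, given 24 h, then co-treated with test compound plus a range of anticancer drug concentrations (PTX for A2780/T, VCR for KB-VIN, cisplatin for A2780/CDDP) or DMSO for 48 h. Read-out was by MTT, 4 h at 37 °C, with absorbance at 490 nm. Reversal ratio = IC50 (drug alone) / IC50 (drug with compound).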

A short description of data set [6]: Reversal of multidrug resistance activity in human A2780/CDDP cells assessed as potentiation of CDDP-induced cytotoxicity by measuring reversal ratio at 10 uM incubated for 48 hrs in presence of CDDP by MTT assay. Type of data set: functional. A digest of the protocol: as §2
A short description of data set [7]: Reversal of multidrug resistance activity in P-gp overexpressing human KB-VIN cells assessed as potentiation of VCR-induced cytotoxicity by measuring reversal ratio at 10 uM incubated for 48 hrs in presence of VCR by MTT assay. In kind it is functional. A digest of the protocol:
as §2

Data set [8] relates to A2780/Taxol. The data set can be described thus: Cytotoxicity against human A2780T cells assessed as reduction in cell viability at 10 uM incubated for 48 hrs by MTT assay. In kind it is cell-based. The procedure, abridged: as §1
Data set [9] is described as follows: Reversal of multidrug resistance activity in P-gp overexpressing human A2780T cells assessed as potentiation of PTX-induced cytotoxicity by measuring reversal ratio at 200 nM incubated for 48 hrs in presence of paclitaxel by MTT assay.
Data set [10] has as its system A2780/Taxol. The data set can be described thus: Decrease in P-gp expression in human A2780T cells at 10 uM incubated for 48 hrs by western blot analysis. Type of data set: functional, cell-based. A digest of the protocol: (§3)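 A2780/T cells (about 5×10^5 per well) were allowed 24 h, then treated with compound at 10 µM for 48 h at 37 °C. Cells were lysed in RIPA buffer with 1 mM PMSF. Lysates (20 µg protein) were run on 12% SDS-PAGE and transferred to PVDF. Blots were blocked in 3% BSA and probed overnight at 4 °C with anti-P-gp or GAPDH antibody (1:1000), then with HRP secondary (1:10000) for 1 h. Detection was by ECL with densitometry.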
On the technique in general: A western blot detects proteins with antibodies after separation by electrophoresis.

For data set [11], the species on record is Homo sapiens. The data set can be described thus: Stimulation of human membrane P-gp ATPase activity at 0.5 mM using MgATP as substrate preincubated with enzyme for 5 mins followed by substrate addition and measured after 120 mins by ADP-Glo luminescence assay relative to control. Type of data set: cell membranes. The following applies: time 125.0 min. A digest of the protocol: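 Reactions were started with 10 μL of 25 mM MgATP and run 120 min at 37 °C. ATP detection reagent was then added, and luminescence was read after about 20 min at room temperature (P-gp-Glo). Results are mean ± SD of three independent experiments.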
(In general: ADP-Glo turns the ADP formed in a reaction into a luminescent signal.)

Data set [12] relates to A2780/Taxol. The data set can be described thus: Increase in P-gp expression in human A2780T cells at 10 uM incubated for 48 hrs by western blot analysis. Type of data set: functional, cell-based. A digest of the protocol: as §3
Data set [13] deals with A2780T. The data set can be described thus: Inhibition of P-gp mediated multidrug resistance activity in human A2780T cells assessed as increase in intracellular DOX accumulation at 10 uM incubated for 4 hrs in presence of doxorubicin by flow cytometry. Type of data set: cell-based. A digest of the protocol:
(§4)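 A2780/T cells were seeded at about 5×10^5 per well and left 24 h. […] Cells were washed three times with ice-cold PBS and resuspended in cold PBS. DOX autofluorescence was measured by flow cytometry and by fluorescence/confocal microscopy. Data are given as mean ± SD.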

Data set [14] is described as follows: Reversal of multidrug resistance activity in P-gp overexpressing human A2780T cells assessed as potentiation of PTX-induced cytotoxicity by measuring reversal ratio at 1 uM incubated for 48 hrs in presence of paclitaxel by MTT assay. In kind it is functional, A2780/Taxol. A digest of the protocol: as §2
The test system of data set [15] is A2780T. The data set can be described thus: Inhibition of P-gp mediated multidrug resistance activity in human A2780T cells assessed as increase in intracellular DOX accumulation at 10 uM incubated for 4 hrs in presence of doxorubicin by fluorescence microsocopy. In kind it is cell-based. A digest of the protocol: as §4

Experimental findings from ChEMBL document CHEMBL4706532, “New Seco-DSP derivatives as potent chemosensitizers” (Eur J Med Chem, 2020) are described below.

Activity calls are given as the source filed them. The calls are words filed in the database; no cut-off is given here.

As to `CCc1cc(=O)c2ccc(OC(C)C)c(COC(=O)/C=C/c3ccccc3)c2o1`, the Activity result in [1], in data set [2], in [3], in [4] and in data set [8] was “Non-Toxic” in each case. The Ratio in data set [5] is on record as 685; in [6], 0.81; in [7] it was 466.

Consider `CCc1cc(=O)c2ccc(OC)c(COC(=O)c3cccc(N(C)C)c3)c2o1`, for which the Activity entry in data set [1], in data set [2], in [3], in [4] and in [8] was “Non-Toxic” in each case. The Ratio in data set [5] is reported as 484; in [6], 0.81; in data set [7], 234.

Consider `CCOc1ccc2c(=O)cc(CC)oc2c1COC(=O)/C=C/c1ccc(OC)cc1`, for which the Ratio is 1.05 in data set [9]; over 1471 in data set [5]; 0.88 in [6]; 299 in [7]; 128 in data set [14]. The Activity result in data set [1] was “Non-Toxic”; in data set [2] it was “Non-Toxic”; in data set [3], “Non-Toxic”; in data set [4], “Non-Toxic”; in data set [8], “Toxic”. For the same molecule, the inhibition result in data set [10] was “inactive”. In data set [11], the fold change (FC) was determined as 1.2. The outcome in [12] was inactive. Moreover, the inhibition entry in [13] and in data set [15] was “Active” each time.

For `CCc1cc(=O)c2ccc(OC)c(COC(=O)c3cc(OC)c(OC)c(OC)c3)c2o1`, the Activity result in [1], in data set [2], in [3], in data set [4] and in data set [8] was “Non-Toxic” in each case. The Ratio in data set [5] came out at 537; in data set [6] it was 0.81; in data set [7], 424.

As to `COc1ccc(CCN(C)CCCC(C#N)(c2ccc(OC)c(OC)c2)C(C)C)cc1OC` (centres undefined), the fold change (FC) in data set [11] was found to be 1.8. For the same molecule, the inhibition result in data set [13] and in data set [15] was “Active” in each case.

As to `CCc1cc(=O)c2ccc(OC(C)C)c(COC(=O)Cc3cc(OC)c(OC)c(OC)c3)c2o1`, the Ratio in [9] is reported as 1.05; in data set [5], 576; in data set [7] it was 604; in [14], 3.97. In addition, the Activity result in data set [1], in data set [2], in data set [3], in [4] and in data set [8] was “Non-Toxic” in each case. Besides, the inhibition result in [10] was “inactive”. The fold change (FC) in data set [11] amounted to 1.2. Moreover, the result in data set [12] was inactive. For the same molecule, the inhibition entry in data set [13] and in data set [15] was “Active” each time.

On to `CCOc1ccc2c(=O)cc(CC)oc2c1COC(=O)Cc1cc(OC)c(OC)c(OC)c1`, for which the Ratio stood at 1.05 in data set [9]; 677 in [5]; 0.97 in [6]; 628 in data set [7]; 4.13 in [14]. Moreover, the Activity entry in data set [1], in data set [2], in [3], in data set [4] and in data set [8] was “Non-Toxic” throughout. The inhibition entry in [10] is “inactive”. For the same molecule, the fold change (FC) in data set [11] came to 1.2. Also, the result in data set [12] was inactive. Further, the inhibition result in [13] and in [15] was “Active” each time.

`CCOc1ccc2c(=O)cc(CC)oc2c1COC(=O)c1cc(OC)c(OC)c(OC)c1`: the Activity result in [1], in data set [2], in [3], in data set [4] and in data set [8] was “Non-Toxic” each time. In addition, the Ratio in data set [5] was 457; in data set [6], 1.05; in data set [7] it was 248.

For `CCOc1ccc2c(=O)cc(CC)oc2c1COC(=O)/C=C/c1ccccc1`, the Ratio in [9] was 1.05; in data set [5], 503; in data set [6], 0.92; in data set [7], 633; in data set [14] it was 4.24. For the same molecule, the Activity entry in data set [1], in data set [2], in data set [3], in data set [4] and in data set [8] was “Non-Toxic” throughout. Also, in data set [10], the inhibition entry was “inactive”. In data set [11], this molecule showed a fold change (FC) of 1.2. Moreover, in data set [12], the result was inactive. Further, the inhibition result in data set [13] and in data set [15] was “Active” in each case.
